Assay results reported in ChEMBL document CHEMBL1764996, “Synthesis and separation of the enantiomers of the neuropeptide S receptor antagonist (9R/S)-3-oxo-1,1-diphenyl-tetrahydro-oxazolo[3,4-a]pyrazine-7-carboxylic acid 4-fluoro-benzylamide (SHA 68)” (J Med Chem, 2011).
One block for each molecule: values may come before it. Calls of active or inactive are those of the source. No cut-off for these calls is given here.

Key:
Type in all cases: functional, cell-based
[1] = biological target: T1, Neuropeptide S receptor (Mus musculus) (UniProt Q8BZP8); assay: Agonist activity at mouse NPSR expressed in HEK293 cells assessed as induction of calcium mobilization after 30 mins relative to control
T1 sequence (whole entry): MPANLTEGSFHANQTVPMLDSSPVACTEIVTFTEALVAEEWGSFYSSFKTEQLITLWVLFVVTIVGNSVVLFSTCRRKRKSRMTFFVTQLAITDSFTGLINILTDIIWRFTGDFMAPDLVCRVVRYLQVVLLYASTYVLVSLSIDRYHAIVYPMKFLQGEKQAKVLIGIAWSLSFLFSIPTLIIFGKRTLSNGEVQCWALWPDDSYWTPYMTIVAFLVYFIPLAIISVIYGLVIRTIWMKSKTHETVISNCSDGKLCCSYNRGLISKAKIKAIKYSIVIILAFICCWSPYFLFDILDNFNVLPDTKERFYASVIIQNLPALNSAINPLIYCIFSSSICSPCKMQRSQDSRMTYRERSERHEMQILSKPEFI
Procedure, shortened: (§1)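 HEK293 lines stably expressing human NPSR Ile107 or murine NPSR were grown in DMEM with 10% FBS, 2 mM L-glutamine and hygromycin B (100 mg/L) at 37 °C, 5% CO2. Cells were plated on poly-D-lysine wells and loaded with Fluo-4 AM (3 µM), probenecid 2.5 mM and 0.01% pluronic for 30 min at 37 °C. They were then read in HBSS/20 mM HEPES with probenecid and Brilliant Black on a FlexStation at 37 °C. Peak fluorescence change was taken as % baseline and fitted logistically for potency and maximal effect. Data are mean ± sem, n≥4 in duplicate.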

[2] = biological target: T1, Neuropeptide S receptor (Mus musculus); assay: (§2) Agonist activity at mouse NPSR expressed in HEK293 cells assessed as induction of calcium mobilization after 30 mins; procedure, shortened: as §1
[3] = biological target: T2, Neuropeptide S receptor (Mus musculus, UniProt Q8BZP8); assay: as §2; procedure, shortened: as §1
T2 sequence (Q8BZP8 whole entry): T1 sequence (whole entry)

[4] = biological target: T1, Neuropeptide S receptor (Mus musculus); assay: Agonist activity at mouse NPSR expressed in HEK293 cells assessed as induction of calcium mobilization at up to 10 uM after 30 mins; procedure, shortened: as §1
[5] = biological target: T3, Neuropeptide S receptor (Homo sapiens) (UniProt Q6W5P4); assay: Agonist activity at human NPSR Ile107 expressed in HEK293 cells assessed as induction of calcium mobilization after 30 mins relative to control; procedure, shortened: as §1
T3 sequence (whole entry): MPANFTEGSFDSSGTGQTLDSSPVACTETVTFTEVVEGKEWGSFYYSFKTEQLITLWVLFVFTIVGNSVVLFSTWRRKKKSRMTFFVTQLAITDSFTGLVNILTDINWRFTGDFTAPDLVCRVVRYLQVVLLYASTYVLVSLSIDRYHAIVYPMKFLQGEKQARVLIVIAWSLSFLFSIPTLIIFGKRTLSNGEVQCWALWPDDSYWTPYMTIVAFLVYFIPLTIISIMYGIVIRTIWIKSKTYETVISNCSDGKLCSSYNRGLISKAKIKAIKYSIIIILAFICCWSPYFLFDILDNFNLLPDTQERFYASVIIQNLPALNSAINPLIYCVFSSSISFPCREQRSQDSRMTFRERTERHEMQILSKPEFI

[6] = biological target: T3, Neuropeptide S receptor (Homo sapiens); assay: Agonist activity at human NPSR Asn107 expressed in HEK293 cells assessed as induction of calcium mobilization after 30 mins relative to control
Procedure, shortened: (§3)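 HEK293 cells stably expressing human NPSR Asn107 were kept in DMEM with 10% FBS, 2 mM glutamine and zeocin (100 mg/L) at 37 °C, 5% CO2. Cells were seeded on poly-D-lysine plates and loaded next day with 3 µM Fluo-4 AM, 2.5 mM probenecid and 0.01% pluronic acid for 30 min at 37 °C. Assay buffer was HBSS with 20 mM HEPES, 2.5 mM probenecid and 500 µM Brilliant Black. Fluorescence was read on a FlexStation at 37 °C. Response was the maximal fluorescence change as % of baseline. Potency and maximal effect came from nonlinear regression, with mean ± sem of ≥4 experiments in duplicate.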

[7] = biological target: T3, Neuropeptide S receptor (Homo sapiens); assay: (§4) Agonist activity at human NPSR Ile107 expressed in HEK293 cells assessed as induction of calcium mobilization after 30 mins; procedure, shortened: as §1
[8] = biological target: T4, Neuropeptide S receptor (Homo sapiens, UniProt Q6W5P4); assay: as §4; procedure, shortened: as §1
[9] = biological target: T3, Neuropeptide S receptor (Homo sapiens); assay: (§5) Agonist activity at human NPSR Asn107 expressed in HEK293 cells assessed as induction of calcium mobilization after 30 mins; procedure, shortened: as §3
[10] = biological target: T4, Neuropeptide S receptor; assay: as §5; procedure, shortened: as §3

- Emax [1]: 250%
- Activity [2]: Dose-dependent effect
- EC50 [3]: 1.07 nM
Molecule: H-SFRNGVGSGAKKTSFRRAKQ-OH

- Activity [4]: inactive
Molecule: O=C(NCc1ccc(F)cc1)N1CCN2C(=O)OC(c3ccccc3)(c3ccccc3)[C@H]2C1

- Activity [4]: inactive
Molecule: O=C(NCc1ccc(F)cc1)N1CCN2C(=O)OC(c3ccccc3)(c3ccccc3)C2C1 (single isomer, unassigned)

- Activity [4]: inactive
Molecule: O=C(NCc1ccc(F)cc1)N1CCN2C(=O)OC(c3ccccc3)(c3ccccc3)[C@@H]2C1

- Emax [5]: 333%
- Emax [6]: 316%
- Activity [7]: Dose-dependent effect
- pEC50 [8]: 9.17
- Activity [9]: Dose-dependent effect
- pEC50 [10]: 9.07
Molecule: H-SFRNGVGTGMKKTSFQRAKS-OH [NEUROPEPTIDE S]
